Assay results published in ChEMBL document CHEMBL3861992 (Bioorg Med Chem Lett, 2016).
The source made the active and inactive calls. The rule behind the calls is not given here.

Legend:
[1] = molecular target: Amyloid-beta precursor protein (Homo sapiens, UniProt P05067); test: Inhibition of amyloid beta (1 to 42 residues) (unknown origin) aggregation after 24 hrs by thioflavin T fluorescence assay
[2] = molecular target: Microtubule-associated protein tau (Homo sapiens, UniProt P10636); test: Inhibition of recombinant human TAU three-repeat microtubule-binding domain aggregation expressed in Escherichia coli after 16 hrs by thioflavin T fluorescence assay
Chain of Microtubule-associated protein tau (P10636 whole entry, the tested form may be a part): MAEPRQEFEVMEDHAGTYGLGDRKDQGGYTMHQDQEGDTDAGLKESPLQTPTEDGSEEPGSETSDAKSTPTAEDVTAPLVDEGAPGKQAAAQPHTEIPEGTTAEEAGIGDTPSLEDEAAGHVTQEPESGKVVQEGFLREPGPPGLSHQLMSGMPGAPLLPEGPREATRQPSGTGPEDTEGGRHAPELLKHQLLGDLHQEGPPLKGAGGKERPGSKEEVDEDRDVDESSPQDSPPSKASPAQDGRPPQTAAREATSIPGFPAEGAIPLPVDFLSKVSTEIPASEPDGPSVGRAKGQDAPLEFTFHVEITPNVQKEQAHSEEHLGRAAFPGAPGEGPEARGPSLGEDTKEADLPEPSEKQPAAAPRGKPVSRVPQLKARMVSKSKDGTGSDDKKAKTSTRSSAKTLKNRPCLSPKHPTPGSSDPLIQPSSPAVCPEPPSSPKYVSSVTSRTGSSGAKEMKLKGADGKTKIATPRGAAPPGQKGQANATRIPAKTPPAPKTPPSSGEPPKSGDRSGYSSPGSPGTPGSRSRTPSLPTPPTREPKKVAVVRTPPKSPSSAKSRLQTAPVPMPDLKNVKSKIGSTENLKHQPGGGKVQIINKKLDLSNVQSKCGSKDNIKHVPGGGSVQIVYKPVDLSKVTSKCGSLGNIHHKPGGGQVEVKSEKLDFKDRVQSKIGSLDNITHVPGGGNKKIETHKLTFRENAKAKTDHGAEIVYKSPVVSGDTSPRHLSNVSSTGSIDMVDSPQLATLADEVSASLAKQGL

[3] = Drug uptake in Sprague-Dawley rat brain at 50 mg/kg, po after 3 hrs by LC-MS/MS analysis; type: ADME, organism-based; conditions: read-out: Drug uptake
How it was run: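 Brains collected from SD rats 3 h after a 50 mg/kg oral dose; tissue drug concentration measured per g tissue. Mean ± SD, n = 3.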

[4] = Plasma concentration in Sprague-Dawley rat at 50 mg/kg, po after 3 hrs by LC-MS/MS analysis; type: ADME, organism-based
How it was run: (§1)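 SD rats dosed orally at 50 mg/kg; plasma drug levels followed up to 3 h. Mean ± SD, n = 3.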

[5] = Drug uptake in Sprague-Dawley rat plasma at 5 mg/kg, iv up to 3 hrs by LC-MS/MS analysis; type: ADME, organism-based; conditions: in vivo
How it was run: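 SD rats given 5 mg/kg intravenously; plasma concentrations sampled up to 3 h post-dose. Mean ± SD, n = 3.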

Mus musculus = test: In vivo inhibition of human tau aggregation in JNPL3 human tau P301L transgenic mouse model assessed as reduction in amount of sarkosyl-insoluble tau in brain at 20 to 40 mg/kg/day, po for 4 weeks by ELISA; type: functional, organism-based
[6] = Tmax in mouse; type: ADME, organism-based; conditions: in vivo
[7] = Cmax in Sprague-Dawley rat at 50 mg/kg, po after 30 mins by LC-MS/MS analysis; type: ADME, organism-based; parameters: dose 50 mg/kg, route oral; conditions: in vivo; how it was run: as §1

Chain of Amyloid-beta precursor protein (P05067 whole entry, the tested form may be a part): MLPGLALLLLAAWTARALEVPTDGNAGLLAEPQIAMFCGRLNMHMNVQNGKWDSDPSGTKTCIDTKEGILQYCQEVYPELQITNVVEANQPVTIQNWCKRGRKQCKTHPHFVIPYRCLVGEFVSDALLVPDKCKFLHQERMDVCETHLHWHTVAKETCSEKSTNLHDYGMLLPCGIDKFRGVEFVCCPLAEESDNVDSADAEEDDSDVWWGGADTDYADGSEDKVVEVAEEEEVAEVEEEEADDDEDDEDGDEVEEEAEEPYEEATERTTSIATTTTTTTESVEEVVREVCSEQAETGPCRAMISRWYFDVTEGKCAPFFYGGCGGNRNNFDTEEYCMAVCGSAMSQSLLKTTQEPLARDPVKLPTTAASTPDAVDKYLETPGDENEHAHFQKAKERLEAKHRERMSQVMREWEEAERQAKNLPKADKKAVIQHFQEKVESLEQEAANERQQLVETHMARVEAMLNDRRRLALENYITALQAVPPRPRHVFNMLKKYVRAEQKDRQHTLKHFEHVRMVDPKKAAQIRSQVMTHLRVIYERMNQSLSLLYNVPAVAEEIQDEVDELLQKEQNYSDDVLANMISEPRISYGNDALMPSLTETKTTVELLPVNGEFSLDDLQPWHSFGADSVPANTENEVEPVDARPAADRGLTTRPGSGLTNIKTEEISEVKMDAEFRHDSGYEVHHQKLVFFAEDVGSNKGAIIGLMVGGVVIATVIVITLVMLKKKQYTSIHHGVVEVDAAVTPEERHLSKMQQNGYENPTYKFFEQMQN

SMILES | IC50 [1] [nM] | IC50 [2] [nM] | further results
COc1cc(OCc2ccccn2)ccc1/C=C/c1cc(/C=C/c2ccc3cc[nH]c3c2)[nH]n1 | 1200 | 660 | concentration at 3 h [3]: 276 ng/g; concentration at 3 h [4]: 466 ng/mL; Drug uptake [5]: Active; inhibition (Mus musculus): Active; Tmax [6]: 6 h
COc1cc(OCC2CCCO2)ccc1/C=C/C(=O)CC(=O)/C=C/c1ccc2cc[nH]c2c1 (stereo not drawn) | 2500 | 420 | –
COc1cc(/C=C/C(=O)CC(=O)/C=C/c2cccc(O)c2OC)ccc1O | 1900 | 710 | –
COc1cc(/C=C/C(=O)CC(=O)/C=C/c2ccc(O)cc2OC)ccc1O | 920 | 580 | –
COc1cc(O)cc(/C=C/C(=O)CC(=O)/C=C/c2ccc(O)c(OC)c2)c1 | 1100 | 320 | –
COc1cc(/C=C/C(=O)CC(=O)/C=C/c2ccc(O)c(OC)c2)ccc1O [CURCUMIN] | – | – | concentration at 3 h [3]: 13 ng/g
COc1ccc(/C=C/C(=O)CC(=O)/C=C/c2ccc(O)c(OC)c2)cc1O | 2100 | 520 | –
COc1cc(O)ccc1/C=C/C(=O)CC(=O)/C=C/c1ccc(O)cc1OC | 4600 | > 10000 | –
COc1cc(/C=C/C(=O)CC(=O)/C=C/c2ccccc2)ccc1O | 2200 | 1400 | –
COc1cc(O)ccc1/C=C/C(=O)CC(=O)/C=C/c1ccc2cc[nH]c2c1 | 520 | 230 | –

Further lines, with some results ahead:

IC50 [1] [nM] | IC50 [2] [nM] | SMILES | further results
610 | 700 | COc1ccc(/C=C/C(=O)CC(=O)/C=C/c2ccc3cc[nH]c3c2)c(OC)c1 | –
500 | – | CN(C)c1ccc2nc3ccc(=[N+](C)C)cc-3sc2c1 [METHYLENE BLUE ANHYDROUS] | –
5400 | 610 | COc1cc(OCc2ccccc2)ccc1/C=C/C(=O)CC(=O)/C=C/c1ccc2cc[nH]c2c1 | –
930 | 1400 | COc1ccc(/C=C/C(=O)CC(=O)/C=C/c2ccc(O)c(OC)c2)c(O)c1 | –
760 | 2000 | COc1cc(/C=C/C(=O)CC(=O)/C=C/c2ccco2)ccc1O | –
420 | 440 | COc1cc(/C=C/C(=O)CC(=O)/C=C/c2ccc3cc[nH]c3c2)ccc1O | –
590 | 420 | COc1cc(/C=C/C(=O)CC(=O)/C=C/c2ccc3ccccc3c2)ccc1O | –
> 10000 | > 10000 | COc1cc(/C=C/C(=O)CC(=O)/C=C/c2cccnc2)ccc1O | –
470 | 330 | COc1cc(OCc2ccccn2)ccc1/C=C/C(=O)CC(=O)/C=C/c1ccc2cc[nH]c2c1 | Cmax [7]: 5.7 ng/mL; concentration at 3 h [3]: 1 ng/g
1300 | 600 | COc1cc(/C=C/C(=O)CC(=O)/C=C/c2cc(O)ccc2OC)ccc1O | –
1800 | 920 | COc1ccc(O)c(/C=C/C(=O)CC(=O)/C=C/c2ccc(O)c(OC)c2)c1 | –
3700 | 1200 | COc1cc(/C=C/C(=O)CC(=O)/C=C/c2ccc3c(c2)OCO3)ccc1O | –
1600 | 910 | COc1cc(/C=C/C(=O)CC(=O)/C=C/c2c(O)cccc2OC)ccc1O | –
5400 | 690 | COc1cc(/C=C/C(=O)CC(=O)/C=C/c2cccc(OC)c2O)ccc1O | –
